Reference: ChEMBL document CHEMBL1153170, “Novel imidazolopyrimidines as dual PI3-Kinase/mTOR inhibitors” (Bioorg Med Chem Lett, 2010)
pIC50: −log10 of the molar value. Active and inactive are the calls of the source. No cut-off for these calls is given here.

Experiments:
[1] = biological target: T1, Phosphatidylinositol 4,5-bisphosphate 3-kinase catalytic subunit alpha isoform (Homo sapiens, UniProt P42336); experiment: Inhibition of PI3Kalpha
[2] = biological target: Phosphatidylinositol 4,5-bisphosphate 3-kinase catalytic subunit gamma isoform (Homo sapiens, UniProt P48736); experiment: Inhibition of PI3Kgamma
Sequence of Phosphatidylinositol 4,5-bisphosphate 3-kinase catalytic subunit gamma isoform (P48736 whole entry, canonical isoform): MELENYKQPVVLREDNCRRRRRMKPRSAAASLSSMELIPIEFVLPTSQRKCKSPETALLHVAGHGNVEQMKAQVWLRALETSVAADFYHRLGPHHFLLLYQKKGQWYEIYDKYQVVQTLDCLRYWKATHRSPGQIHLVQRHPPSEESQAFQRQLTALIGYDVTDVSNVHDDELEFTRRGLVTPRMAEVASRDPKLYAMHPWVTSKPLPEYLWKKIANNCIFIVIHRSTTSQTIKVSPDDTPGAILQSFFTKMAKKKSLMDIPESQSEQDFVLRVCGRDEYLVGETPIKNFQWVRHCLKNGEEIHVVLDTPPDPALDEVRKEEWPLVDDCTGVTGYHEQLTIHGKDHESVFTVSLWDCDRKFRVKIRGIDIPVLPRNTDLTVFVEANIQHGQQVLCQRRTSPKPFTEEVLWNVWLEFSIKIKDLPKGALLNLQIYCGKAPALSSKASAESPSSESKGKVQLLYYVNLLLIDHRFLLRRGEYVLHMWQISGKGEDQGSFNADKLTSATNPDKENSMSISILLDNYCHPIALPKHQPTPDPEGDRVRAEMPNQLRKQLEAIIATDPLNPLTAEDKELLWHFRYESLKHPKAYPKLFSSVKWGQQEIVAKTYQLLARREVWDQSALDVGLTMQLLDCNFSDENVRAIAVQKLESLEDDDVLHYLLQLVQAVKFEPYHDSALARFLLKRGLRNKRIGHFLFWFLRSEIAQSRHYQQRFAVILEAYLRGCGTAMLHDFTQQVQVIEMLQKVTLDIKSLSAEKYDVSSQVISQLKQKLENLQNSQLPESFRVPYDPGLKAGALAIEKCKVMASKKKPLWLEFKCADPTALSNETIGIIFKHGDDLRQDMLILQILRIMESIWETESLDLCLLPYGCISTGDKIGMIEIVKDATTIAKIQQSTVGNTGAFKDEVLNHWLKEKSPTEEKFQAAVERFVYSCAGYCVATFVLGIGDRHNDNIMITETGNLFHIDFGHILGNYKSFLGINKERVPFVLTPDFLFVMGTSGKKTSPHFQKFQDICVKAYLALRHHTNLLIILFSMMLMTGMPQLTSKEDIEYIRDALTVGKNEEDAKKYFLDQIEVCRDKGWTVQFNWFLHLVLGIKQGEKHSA

[3] = biological target: Serine/threonine-protein kinase mTOR (Homo sapiens, UniProt P42345); experiment: Inhibition of mTOR
[4] = Growth inhibition of human PC3MM2 cells after 72 hrs by celltiter assay; type: functional, cell-based; conditions: PC3MM2, 72 h
Procedure, shortened: (§1)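 Cells from ATCC, maintained at 37 °C, 5% CO2 in growth medium with 10% fetal calf serum plus penicillin/streptomycin. Seeding density set per line's growth characteristics; 96-well format. Viable cells quantified by CellTiter 96 aqueous non-radioactive colorimetric proliferation assay after 72 h compound exposure.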

[5] = biological target: T1, Phosphatidylinositol 4,5-bisphosphate 3-kinase catalytic subunit alpha isoform; conditions: MDA-MB-361, 10 to 30 uM
[6] = tested on: MDA-MB-361; experiment: Growth inhibition of human MDA-MB-361 cells after 72 hrs by celltiter assay; type: functional, cell-based; conditions: MDA-MB-361, 72 h; procedure, shortened: as §1
[7] = biological target: T1, Phosphatidylinositol 4,5-bisphosphate 3-kinase catalytic subunit alpha isoform; experiment: Inhibition of PI3Kalpha in human MDA-MB-361 cells assessed as reduction of phosphorylated Akt (T308) level after 4 hrs by Western blotting; type: cell-based
Procedure, shortened: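 Cells seeded 24 h before 4 h compound exposure in complete growth medium, washed with cold PBS, lysed in Tris-HCl pH 7.5/NaCl/EDTA/EGTA/Triton buffer with phosphatase and protease inhibitors. Lysates resolved by SDS-PAGE, blotted to nitrocellulose, probed for phospho-Akt T308, total Akt, actin; HRP secondary, chemiluminescent detection.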

T1 sequence (P42336 whole entry, canonical isoform): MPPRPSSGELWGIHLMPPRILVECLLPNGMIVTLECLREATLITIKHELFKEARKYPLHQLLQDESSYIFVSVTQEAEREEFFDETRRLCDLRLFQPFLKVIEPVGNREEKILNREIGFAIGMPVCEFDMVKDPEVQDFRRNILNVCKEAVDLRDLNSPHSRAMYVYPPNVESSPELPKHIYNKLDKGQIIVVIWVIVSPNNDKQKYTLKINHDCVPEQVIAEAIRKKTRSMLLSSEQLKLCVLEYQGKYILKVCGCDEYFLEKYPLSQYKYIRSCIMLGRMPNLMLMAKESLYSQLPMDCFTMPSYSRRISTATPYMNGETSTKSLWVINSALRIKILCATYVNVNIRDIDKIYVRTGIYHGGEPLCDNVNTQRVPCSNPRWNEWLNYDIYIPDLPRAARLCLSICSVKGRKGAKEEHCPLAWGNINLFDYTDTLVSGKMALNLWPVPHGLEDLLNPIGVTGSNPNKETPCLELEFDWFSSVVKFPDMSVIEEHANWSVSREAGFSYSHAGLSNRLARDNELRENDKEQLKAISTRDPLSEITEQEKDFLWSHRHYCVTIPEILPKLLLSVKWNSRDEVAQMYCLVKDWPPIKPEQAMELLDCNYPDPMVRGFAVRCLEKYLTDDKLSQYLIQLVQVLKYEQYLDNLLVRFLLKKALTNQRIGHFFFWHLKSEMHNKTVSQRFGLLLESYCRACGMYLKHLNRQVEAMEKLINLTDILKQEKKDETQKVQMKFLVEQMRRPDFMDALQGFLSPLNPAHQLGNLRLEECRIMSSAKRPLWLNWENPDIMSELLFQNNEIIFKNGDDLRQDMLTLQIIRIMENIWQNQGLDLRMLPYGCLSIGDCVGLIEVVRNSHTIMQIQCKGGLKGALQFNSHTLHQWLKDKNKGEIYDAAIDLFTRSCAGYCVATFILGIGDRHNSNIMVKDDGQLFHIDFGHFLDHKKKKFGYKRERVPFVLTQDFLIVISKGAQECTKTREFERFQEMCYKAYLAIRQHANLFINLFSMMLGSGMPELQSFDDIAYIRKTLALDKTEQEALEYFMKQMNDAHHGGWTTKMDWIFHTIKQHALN

SMILES | pIC50 [1] | pIC50 [2] | pIC50 [3] | pIC50 [4] | inhibition [5] | pIC50 [6] | pIC50 [7]
OCc1cccc(-c2nc(N3CCOCC3)c3ncn(C4CCNCC4)c3n2)c1 | 7.24 | 6.17 | – | – | – | – | –
Cc1ccc(CN2CCC(n3cnc4c(N5CCOCC5)nc(-c5cncc(O)c5)nc43)CC2)cc1 | 7.38 | 6.69 | – | – | – | – | –
Oc1cncc(-c2nc(N3CCOCC3)c3nc[nH]c3n2)c1 | 7.96 | 7.33 | – | – | – | – | –
Oc1cccc(-c2nc(N3CCOCC3)c3ncn(C4CCN(Cc5ccccc5)CC4)c3n2)c1 | 7.12 | 5.00 | – | – | – | – | –
COc1ccc(CN2CCC(n3cnc4c(N5CCOCC5)nc(-c5cccc(O)c5)nc43)CC2)cn1 | 7.26 | 6.51 | – | – | – | – | –
Oc1cncc(-c2nc(N3CCOCC3)c3ncn(C4CCN(Cc5ccc(F)nc5)CC4)c3n2)c1 | 7.03 | 7.21 | – | – | – | – | –
Oc1cccc(-c2nc(N3CCOCC3)c3ncn(C4CCN(Cc5cccnc5)CC4)c3n2)c1 | 7.18 | 6.23 | – | – | – | – | –
Oc1cncc(-c2nc(N3CCOCC3)c3ncn(C4CCN(Cc5ccc(Cl)cc5)CC4)c3n2)c1 | 7.80 | 6.92 | – | – | – | – | –
Oc1cccc(-c2nc(N3CCOCC3)c3ncn(C4CCNCC4)c3n2)c1 | 7.19 | 6.88 | 6.02 | – | – | – | –
Oc1cccc(-c2nc(N3CCOCC3)c3ncn(C4CCN(Cc5cncc(Cl)c5)CC4)c3n2)c1 | 7.43 | 6.47 | 6.70 | – | – | – | –
OCc1cccc(-c2nc(N3CCOCC3)c3ncn(C4CCN(Cc5ccc(F)cc5)CC4)c3n2)c1 | 7.15 | 6.23 | – | – | – | – | –
Oc1cccc(-c2nc(N3CCOCC3)c3nc[nH]c3n2)c1 | 6.82 | 5.63 | 5.78 | – | – | – | –
Oc1cccc(-c2nc(N3CCOCC3)c3ncn(C4CCN(Cc5ccc(N6CCOCC6)nc5)CC4)c3n2)c1 | 7.40 | 6.43 | 6.82 | – | – | – | –
OCc1cccc(-c2nc(N3CCOCC3)c3ncn(C4CCN(Cc5ccc(-c6ccncc6)cc5)CC4)c3n2)c1 | 7.64 | 6.65 | – | – | – | – | –
OCc1cccc(-c2nc(N3CCOCC3)c3ncn(C4CCN(Cc5ccccc5F)CC4)c3n2)c1 | 7.38 | 5.96 | – | – | – | – | –
CN(C)CCCOc1ccc(CN2CCC(n3cnc4c(N5CCOCC5)nc(-c5cccc(CO)c5)nc43)CC2)cc1 | 7.80 | 6.58 | – | 6.29 | Active | 6.16 | 6.52
OCc1cccc(-c2nc(N3CCOCC3)c3ncn(C4CCN(c5ccc(F)cc5F)CC4)c3n2)c1 | 7.36 | 6.19 | 5.69 | – | – | – | –
Oc1cncc(-c2nc(N3CCOCC3)c3ncn(C4CCNCC4)c3n2)c1 | 7.85 | 7.36 | – | – | – | – | –
OCc1cccc(-c2nc(N3CCOCC3)c3ncn(C4CCN(Cc5ccccn5)CC4)c3n2)c1 | 7.19 | 6.11 | – | – | – | – | –
CC(=O)N1CCC(n2cnc3c(N4CCOCC4)nc(-c4cccc(CO)c4)nc32)CC1 | 6.72 | 5.86 | – | – | – | – | –
